Measurements: ChEMBL document CHEMBL1221275 (Bioorg Med Chem, 2010)

Legend:
MT4 = assay: Cytotoxicity against human MT4 cells after 4 days; type: cell-based; conditions: MT4, 96 h
Outline: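 Mock-infected MT-4 cells were used. IC50 is the concentration giving 50% inhibition of cell growth. Values are averages of at least two separate experiments.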

[1] = Therapeutic index, ratio of IC50 for human MT4 cells to EC50 for HIV1 NL4-3; type: cell-based; conditions: read-out: TI
Outline: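 TI was calculated as IC50 (growth inhibition of mock-infected MT-4 cells) divided by EC50 (inhibition of HIV-1 NL4-3 replication in MT-4 cells). Both inputs are averages of at least two separate experiments.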

[2] = test system: Human immunodeficiency virus 1; assay: Antiviral activity against HIV1 NL4-3 infected in human MT4 cells assessed as inhibition of viral replication after 4 days by p24 antigen based ELISA assay; type: functional, organism-based; conditions: Human immunodeficiency virus 1, NL4-3, MT4, 96 h

Row | Compound | IC50 (MT4) | selectivity ratio [1] | EC50 [2]
1 | C=C(C)[C@@H]1CC[C@]2(COC(=O)CCC(=O)OC[C@H]3O[C@@H](n4cc(C)c(=O)[nH]c4=O)C[C@@H]3N=[N+]=[N-])CC[C@]3(C)[C@H](CC[C@@H]4[C@@]5(C)CC[C@H](OC(=O)CC(C)(C)C(=O)O)C(C)(C)[C@@H]5CC[C@]43C)[C@@H]12 | 7100 nM | 158 | 45 nM
2 | C=C(C)[C@@H]1CC[C@]2(COC(=O)CCCC(=O)OC[C@H]3O[C@@H](n4cc(C)c(=O)[nH]c4=O)C[C@@H]3N=[N+]=[N-])CC[C@]3(C)[C@H](CC[C@@H]4[C@@]5(C)CC[C@H](OC(=O)CC(C)(C)C(=O)O)C(C)(C)[C@@H]5CC[C@]43C)[C@@H]12 | 8700 nM | 145 | 60 nM
3 | C=C(C)[C@@H]1CC[C@]2(COC(=O)CC(C)(C)C(=O)OC[C@H]3O[C@@H](n4cc(C)c(=O)[nH]c4=O)C[C@@H]3N=[N+]=[N-])CC[C@]3(C)[C@H](CC[C@@H]4[C@@]5(C)CC[C@H](OC(=O)CC(C)(C)C(=O)O)C(C)(C)[C@@H]5CC[C@]43C)[C@@H]12 | 7000 nM | 71 | 98 nM
4 | C=C(C)[C@@H]1CC[C@]2(COC(=O)C(C)(C)CC(=O)OC[C@H]3O[C@@H](n4cc(C)c(=O)[nH]c4=O)C[C@@H]3N=[N+]=[N-])CC[C@]3(C)[C@H](CC[C@@H]4[C@@]5(C)CC[C@H](OC(=O)CC(C)(C)C(=O)O)C(C)(C)[C@@H]5CC[C@]43C)[C@@H]12 | 5400 nM | 135 | 40 nM
5 | C=C(C)[C@@H]1CC[C@]2(COC(=O)CC(C)(C)CC(=O)OC[C@H]3O[C@@H](n4cc(C)c(=O)[nH]c4=O)C[C@@H]3N=[N+]=[N-])CC[C@]3(C)[C@H](CC[C@@H]4[C@@]5(C)CC[C@H](OC(=O)CC(C)(C)C(=O)O)C(C)(C)[C@@H]5CC[C@]43C)[C@@H]12 | 8100 nM | 129 | 63 nM
6 | C=C(C)[C@@H]1CC[C@]2(COC(=O)CC(C)(C)CC(=O)OC[C@H]3O[C@@H](n4cc(C)c(=O)[nH]c4=O)C[C@@H]3N=[N+]=[N-])CC[C@]3(C)[C@H](CC[C@@H]4[C@@]5(C)CC[C@H](OC(=O)CC(C)(C)CC(=O)O)C(C)(C)[C@@H]5CC[C@]43C)[C@@H]12 | 7700 nM | 43 | 180 nM
7 | Cc1cn([C@H]2C[C@H](N=[N+]=[N-])[C@@H](COC(=O)C(C)(C)CC(=O)OC[C@]34CC[C@@H](C(C)C)[C@@H]3[C@H]3CC[C@@H]5[C@@]6(C)CC[C@H](OC(=O)CC(C)(C)C(=O)O)C(C)(C)[C@@H]6CC[C@@]5(C)[C@]3(C)CC4)O2)c(=O)[nH]c1=O | 9000 nM | 103 | 87 nM
8 | Cc1cn([C@H]2C[C@H](N=[N+]=[N-])[C@@H](COC(=O)CC(C)(C)C(=O)OC[C@]34CC[C@@H](C(C)C)[C@@H]3[C@H]3CC[C@@H]5[C@@]6(C)CC[C@H](OC(=O)CC(C)(C)C(=O)O)C(C)(C)[C@@H]6CC[C@@]5(C)[C@]3(C)CC4)O2)c(=O)[nH]c1=O | 7700 nM | 138 | 56 nM
9 | Cc1cn([C@H]2C[C@H](N=[N+]=[N-])[C@@H](COC(=O)CC(C)(C)CC(=O)OC[C@]34CC[C@@H](C(C)C)[C@@H]3[C@H]3CC[C@@H]5[C@@]6(C)CC[C@H](OC(=O)CC(C)(C)C(=O)O)C(C)(C)[C@@H]6CC[C@@]5(C)[C@]3(C)CC4)O2)c(=O)[nH]c1=O | 9000 nM | 31 | 290 nM
10 | Cc1cn([C@H]2C[C@H](N=[N+]=[N-])[C@@H](COC(=O)CC(C)(C)C(=O)OC[C@]34CC[C@@H](C(C)C)[C@@H]3[C@H]3CC[C@@H]5[C@@]6(C)CC[C@H](OC(=O)CCCC(=O)O)C(C)(C)[C@@H]6CC[C@@]5(C)[C@]3(C)CC4)O2)c(=O)[nH]c1=O | 8000 nM | 110 | 73 nM
11 | Cc1cn([C@H]2C[C@H](N=[N+]=[N-])[C@@H](COC(=O)C(C)(C)CC(=O)OC[C@]34CC[C@@H](C(C)C)[C@@H]3[C@H]3CC[C@@H]5[C@@]6(C)CC[C@H](OC(=O)CCCC(=O)O)C(C)(C)[C@@H]6CC[C@@]5(C)[C@]3(C)CC4)O2)c(=O)[nH]c1=O | 7200 nM | 28 | 260 nM
12 | Cc1cn([C@H]2C[C@H](N=[N+]=[N-])C(COC(=O)CCCC(=O)OC[C@]34CC[C@@H](C(C)C)[C@@H]3[C@H]3CC[C@@H]5[C@@]6(C)CC[C@H](OC(=O)CCCC(=O)O)C(C)(C)[C@@H]6CC[C@@]5(C)[C@]3(C)CC4)O2)c(=O)[nH]c1=O (some centres not stated) | 9000 nM | 97 | 93 nM
13 | Cc1cn([C@H]2C[C@H](N=[N+]=[N-])C(COC(=O)CC(C)(C)CC(=O)OC[C@]34CC[C@@H](C(C)C)[C@@H]3[C@H]3CC[C@@H]5[C@@]6(C)CC[C@H](OC(=O)CCCC(=O)O)C(C)(C)[C@@H]6CC[C@@]5(C)[C@]3(C)CC4)O2)c(=O)[nH]c1=O (some centres not stated) | 8500 nM | 7 | 1210 nM
14 | Cc1cn([C@H]2C[C@H](N=[N+]=[N-])C(COC(=O)CC(C)(C)CC(=O)OC[C@]34CC[C@@H](C(C)C)[C@@H]3[C@H]3CC[C@@H]5[C@@]6(C)CC[C@H](OC(=O)CC(C)(C)CC(=O)O)C(C)(C)[C@@H]6CC[C@@]5(C)[C@]3(C)CC4)O2)c(=O)[nH]c1=O (some centres not stated) | 9800 nM | 27 | 360 nM
15 | C=C(C)[C@@H]1CC[C@]2(COC(=O)CCC(=O)O)CC[C@]3(C)[C@H](CC[C@@H]4[C@@]5(C)CC[C@H](OC(=O)CC(C)(C)C(=O)O)C(C)(C)[C@@H]5CC[C@]43C)[C@@H]12 | 11300 nM | 63 | 180 nM
16 | C=C(C)[C@@H]1CC[C@]2(COC(=O)CCCC(=O)O)CC[C@]3(C)[C@H](CC[C@@H]4[C@@]5(C)CC[C@H](OC(=O)CC(C)(C)C(=O)O)C(C)(C)[C@@H]5CC[C@]43C)[C@@H]12 | > 46600 nM | > 47 | 310 nM
17 | C=C(C)[C@@H]1CC[C@]2(C(=O)O)CC[C@]3(C)[C@H](CC[C@@H]4[C@@]5(C)CC[C@H](OC(=O)CC(C)(C)C(=O)O)C(C)(C)[C@@H]5CC[C@]43C)[C@@H]12 [BEVIRIMAT] | > 5000 nM | > 52 | 96 nM
18 | Cc1cn([C@H]2C[C@H](N=[N+]=[N-])[C@@H](CO)O2)c(=O)[nH]c1=O [ZIDOVUDINE] | > 37400 nM | – | –
